For assay [1], the system named is Aspergillus flavus. Put plainly: Antifungal activity against Aspergillus flavus assessed as mycelial growth at 20 uL after 4 to 12 days by agar disk diffusion method relative to untreated control. The format is functional. The method, boiled down: (§1)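 Aspergillus flavus, isolated from feeds, was grown on PDA plates seeded with 6 mm mycelial plugs from 10-day cultures. Three paper disks per dish carried either 60 µL pure essential oil or 60, 40 or 20 µL of single major oil constituents. Plates were sealed and incubated in the dark at 22 °C. Average colony diameter was read at 4, 8 and 12 days against water-impregnated disk controls.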
Background: In agar diffusion tests the substance spreads into inoculated agar from a disc or well.

For assay [2], the system named is Aspergillus flavus. Put plainly: Antifungal activity against Aspergillus flavus assessed as mycelial growth at 60 uL after 4 to 12 days by agar disk diffusion method relative to untreated control. The format is functional. The method, boiled down:
as §1

Each structure is given as a SMILES string.

Regarding `CC1=CC[C@H](C(C)C)C=C1` [ALPHA-PHELLANDRENE], the Activity in the assay on Aspergillus flavus [1] and in the assay on Aspergillus flavus [2] was 0% throughout.

On to `CC1=CC=C(C(C)C)CC1` [ALPHA-TERPINENE], for which the Activity in the assay with Aspergillus flavus [1] and in the assay on Aspergillus flavus [2] was 0% in each case.

For `CC1=CC[C@@H](C(C)(C)O)CC1` [ALPHA-TERPINEOL], the Activity with Aspergillus flavus [1] and with Aspergillus flavus [2] was 100% in each case.

In the case of `CC1=CCC(C(C)C)=CC1` [GAMMA-TERPINENE], the Activity in the assay with Aspergillus flavus [1] and in the assay on Aspergillus flavus [2] was 0% throughout.

For `CC1=CCC(O)(C(C)C)CC1` (configuration not stated) [TERPINEOL], the Activity in the assay on Aspergillus flavus [1] and with Aspergillus flavus [2] was 100% throughout.

`CC1=CCC(=C(C)C)CC1` [TERPINOLENE]: the Activity in the assay on Aspergillus flavus [1] and in the assay on Aspergillus flavus [2] was 0% throughout.

The values above are taken from ChEMBL document CHEMBL3046752, “Characterization of the volatile constituents in the essential oil of Pistacia lentiscus L. from different origins and its antifungal and antioxidant activity” (2007).
